In ChEMBL document CHEMBL3627612, “Hirsutinolide Series Inhibit Stat3 Activity, Alter GCN1, MAP1B, Hsp105, G6PD, Vimentin, TrxR1, and Importin α-2 Expression, and Induce Antitumor Effects against Human Glioma” (J Med Chem, 2015):
Active and inactive are the calls of the source. No cut-off for these calls is given here.

Key:
[1] = molecular target: Signal transducer and activator of transcription 3 (Mus musculus) (UniProt P42227); test: Inhibition of Stat3 dimer DNA binding activity in mouse NIH3T3/vSrc nuclear extract at 5 uM preincubated for 30 mins followed by addition of radiolabeled probe hSIE for 30 mins by EMSA
Signal transducer and activator of transcription 3 (Mus musculus), sequence (P42227 whole entry): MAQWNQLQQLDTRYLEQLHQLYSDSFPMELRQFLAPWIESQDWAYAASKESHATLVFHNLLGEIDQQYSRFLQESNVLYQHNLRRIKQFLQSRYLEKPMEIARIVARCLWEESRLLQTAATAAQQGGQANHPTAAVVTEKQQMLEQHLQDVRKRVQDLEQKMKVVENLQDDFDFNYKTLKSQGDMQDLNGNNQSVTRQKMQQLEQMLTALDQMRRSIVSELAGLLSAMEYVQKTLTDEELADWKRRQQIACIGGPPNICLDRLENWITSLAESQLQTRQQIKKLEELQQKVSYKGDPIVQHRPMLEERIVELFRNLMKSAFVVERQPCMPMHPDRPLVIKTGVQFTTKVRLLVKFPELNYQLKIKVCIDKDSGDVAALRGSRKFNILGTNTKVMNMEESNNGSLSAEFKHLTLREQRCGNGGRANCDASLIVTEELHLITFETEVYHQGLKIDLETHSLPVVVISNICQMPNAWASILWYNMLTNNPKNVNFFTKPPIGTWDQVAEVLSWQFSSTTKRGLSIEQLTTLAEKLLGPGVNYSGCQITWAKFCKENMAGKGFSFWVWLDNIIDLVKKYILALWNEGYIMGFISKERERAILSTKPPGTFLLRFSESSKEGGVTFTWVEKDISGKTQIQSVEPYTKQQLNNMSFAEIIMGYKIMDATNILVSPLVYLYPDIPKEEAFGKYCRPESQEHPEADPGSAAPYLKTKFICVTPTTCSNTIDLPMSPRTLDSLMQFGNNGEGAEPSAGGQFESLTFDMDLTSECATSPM

[2] = molecular target: T1, Signal transducer and activator of transcription 3 (Homo sapiens, UniProt P40763); test: Inhibition of Stat3 activity in human U251MG cells assessed as phosphorylated Stat3 level at 5 uM after 0.5 to 24 hrs by immunoblot analysis; type: cell-based; conditions: U-251
T1 sequence (P40763 whole entry): as the sequence (P42227 whole entry) above, with D760E counted along it
Method in brief: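 U251MG cells treated with 5 μM compound for 0–24 h, or with 0–5 μM for 2 h. Whole-cell lysates immunoblotted for pStat3, Stat3, GAPDH. Control was 0.025% DMSO-treated cells.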

[3] = Antiproliferative activity against human SF295 cells for 72 hrs by cyquant assay; type: functional, cell-based; conditions: SF-295, 72 h
Method in brief: (§1)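 CyQuant proliferation assay after 72 h compound exposure of cultured cells; relative viability normalized to DMSO-treated control; IC50 values derived. Glioma lines grown in RPMI or DMEM with 10% FBS and 1% nonessential amino acids.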

[4] = system: U-251; test: Effect on SOCS3 expression in human U251MG cells at 5 uM after 0.5 to 24 hrs by immunoblot analysis; type: functional, cell-based
Method in brief: (§2)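 U251MG cells treated with 5 μM compound for 0–24 h; whole-cell lysates of equal total protein immunoblotted. Controls were 0.025% DMSO-treated cells. Representative of 2–4 independent determinations.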

[5] = system: NIH3T3; test: Modulation of EGF-induced Stat5 phosphorylation in mouse NIH3T3 cells expressing human EGFR at 5 uM preincubated for 3 hrs followed by stimulation with 1 ug/ml EGF for 12 mins by immunoblot analysis; type: cell-based
Method in brief: (§3)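 Whole-cell lysates of equal total protein from NIH3T3/hEGFR fibroblasts, pretreated with or without 5 μM compound (control 0.025% DMSO) for 3 h, then stimulated with 1 μg/ml EGF for 12 min. SDS-PAGE immunoblotting for pStat1/Stat1 and pStat5/Stat5 with β-actin or GAPDH loading controls. Representative of 2–4 independent determinations.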

[6] = molecular target: Mitogen-activated protein kinase 1 and 3 (ERK2 and ERK1) (Mus musculus) (UniProt P63085+Q63844); test: Modulation of EGF-induced Erk1/2 phosphorylation in mouse NIH3T3 cells expressing human EGFR at 5 uM preincubated for 3 hrs followed by stimulation with 1 ug/ml EGF for 12 mins by immunoblot analysis; type: cell-based
Mitogen-activated protein kinase 1 and 3 (ERK2 and ERK1) (Mus musculus), sequence (P63085 whole entry, looked up): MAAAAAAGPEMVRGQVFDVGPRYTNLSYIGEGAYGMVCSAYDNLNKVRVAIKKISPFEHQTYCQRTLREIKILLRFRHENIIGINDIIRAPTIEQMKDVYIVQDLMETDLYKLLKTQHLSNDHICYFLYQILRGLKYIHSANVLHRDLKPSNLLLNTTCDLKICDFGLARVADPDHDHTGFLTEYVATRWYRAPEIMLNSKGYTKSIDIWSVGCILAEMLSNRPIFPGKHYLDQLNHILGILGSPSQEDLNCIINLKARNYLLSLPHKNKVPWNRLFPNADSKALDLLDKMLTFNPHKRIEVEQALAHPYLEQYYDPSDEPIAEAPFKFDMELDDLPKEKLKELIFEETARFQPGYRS
Mitogen-activated protein kinase 1 and 3 (ERK2 and ERK1) (Mus musculus), sequence (Q63844 whole entry, looked up): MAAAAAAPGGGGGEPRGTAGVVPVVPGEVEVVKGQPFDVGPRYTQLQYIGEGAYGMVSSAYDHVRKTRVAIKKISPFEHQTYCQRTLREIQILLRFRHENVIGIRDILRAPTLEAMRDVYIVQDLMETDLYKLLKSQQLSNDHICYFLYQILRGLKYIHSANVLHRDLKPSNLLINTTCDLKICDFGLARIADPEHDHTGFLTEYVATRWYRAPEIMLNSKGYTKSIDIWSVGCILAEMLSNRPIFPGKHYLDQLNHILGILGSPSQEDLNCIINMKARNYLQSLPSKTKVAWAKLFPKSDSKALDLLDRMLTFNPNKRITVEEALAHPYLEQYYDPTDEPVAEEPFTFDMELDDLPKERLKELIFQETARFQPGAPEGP
Method in brief: (§4)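 NIH3T3/hEGFR fibroblasts pretreated with or without 5 μM compound for 3 h, then stimulated with 1 μg/ml EGF for 12 min. Whole-cell lysates of equal total protein immunoblotted for phospho and total Stat3, Stat1, Stat5, Erk1/2. Controls were 0.025% DMSO-treated cells. Representative of 2–4 independent determinations.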

[7] = molecular target: T2, Signal transducer and activator of transcription 1 (Mus musculus) (UniProt P42225); test: Inhibition of Stat1 dimer DNA binding activity in EGF-stimulated mouse NIH3T3 nuclear extract expressing human EGFR assessed as residual activity at 5 uM preincubated for 30 mins followed by addition of radiolabeled probe hSIE for 30 mins by EMSA
T2 sequence (whole entry): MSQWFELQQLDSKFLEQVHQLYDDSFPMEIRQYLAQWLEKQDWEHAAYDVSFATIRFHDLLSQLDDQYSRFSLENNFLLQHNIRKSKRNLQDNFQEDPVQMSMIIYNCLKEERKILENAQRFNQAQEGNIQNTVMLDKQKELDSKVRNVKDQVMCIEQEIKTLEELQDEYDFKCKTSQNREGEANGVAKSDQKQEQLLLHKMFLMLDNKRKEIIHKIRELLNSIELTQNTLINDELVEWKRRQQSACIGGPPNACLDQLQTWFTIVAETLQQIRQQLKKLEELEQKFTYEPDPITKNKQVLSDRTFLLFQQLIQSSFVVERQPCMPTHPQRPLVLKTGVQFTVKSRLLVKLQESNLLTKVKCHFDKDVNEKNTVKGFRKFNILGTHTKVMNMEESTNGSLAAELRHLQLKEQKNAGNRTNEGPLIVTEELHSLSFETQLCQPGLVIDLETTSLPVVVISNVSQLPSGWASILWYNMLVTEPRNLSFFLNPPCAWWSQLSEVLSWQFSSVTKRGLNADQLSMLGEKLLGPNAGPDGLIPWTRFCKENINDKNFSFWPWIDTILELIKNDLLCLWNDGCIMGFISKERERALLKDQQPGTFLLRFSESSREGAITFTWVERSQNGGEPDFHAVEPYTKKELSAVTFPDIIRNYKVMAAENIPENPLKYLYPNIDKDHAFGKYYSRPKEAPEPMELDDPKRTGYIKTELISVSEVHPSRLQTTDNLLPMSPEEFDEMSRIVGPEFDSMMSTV

[8] = molecular target: T2, Signal transducer and activator of transcription 1 (Mus musculus); test: Modulation of EGF-induced Stat1 phosphorylation in mouse NIH3T3 cells expressing human EGFR at 5 uM preincubated for 3 hrs followed by stimulation with 1 ug/ml EGF for 12 mins by immunoblot analysis; type: cell-based; method in brief: as §3
[9] = system: U-251; test: Antiproliferative activity against human U251MG cells at 5 uM for 72 hrs by cyquant assay; type: functional; method in brief: as §1
[10] = Antiproliferative activity against human U373MG cells for 72 hrs by cyquant assay; type: functional, cell-based, U-373MG ATCC; conditions: U373 MG; method in brief: as §1
[11] = molecular target: Mitogen-activated protein kinase; ERK1/ERK2 (Homo sapiens) (UniProt P27361+P28482); test: Modulation of Erk1/2 phosphorylation in human U251MG cells at 5 uM after 0.5 to 24 hrs by immunoblot analysis; type: cell-based; conditions: U-251
Mitogen-activated protein kinase; ERK1/ERK2 (Homo sapiens), sequence (P27361 whole entry, looked up): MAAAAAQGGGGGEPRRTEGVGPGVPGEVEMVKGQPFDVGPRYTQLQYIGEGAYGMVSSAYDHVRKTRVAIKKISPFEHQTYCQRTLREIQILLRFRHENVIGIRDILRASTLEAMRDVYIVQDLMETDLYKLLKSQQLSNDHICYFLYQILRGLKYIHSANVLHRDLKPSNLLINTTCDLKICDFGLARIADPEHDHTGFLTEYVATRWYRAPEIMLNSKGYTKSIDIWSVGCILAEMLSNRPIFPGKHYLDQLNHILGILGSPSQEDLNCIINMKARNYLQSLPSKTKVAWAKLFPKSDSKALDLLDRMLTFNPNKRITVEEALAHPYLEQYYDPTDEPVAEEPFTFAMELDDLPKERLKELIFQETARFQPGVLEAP
Mitogen-activated protein kinase; ERK1/ERK2 (Homo sapiens), sequence (P28482 whole entry, looked up): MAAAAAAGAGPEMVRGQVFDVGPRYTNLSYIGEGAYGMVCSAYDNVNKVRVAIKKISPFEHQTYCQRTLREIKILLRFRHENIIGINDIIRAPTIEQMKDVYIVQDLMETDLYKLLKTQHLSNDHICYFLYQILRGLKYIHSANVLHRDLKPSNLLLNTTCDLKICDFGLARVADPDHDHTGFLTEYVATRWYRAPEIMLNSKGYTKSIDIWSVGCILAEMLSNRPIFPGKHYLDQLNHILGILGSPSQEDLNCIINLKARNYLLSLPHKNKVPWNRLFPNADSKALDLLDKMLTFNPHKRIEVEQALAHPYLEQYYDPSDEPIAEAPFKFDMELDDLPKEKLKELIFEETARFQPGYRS
Method in brief: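 U251MG glioma cells (RPMI or DMEM, 10% FBS, 1% nonessential amino acids) treated with 5 μM compound for 0–24 h; 0.025% DMSO control. Whole-cell lysates of equal total protein immunoblotted for pErk1/2, Erk1/2, pJAK2 and JAK2 with β-actin or GAPDH loading controls. Representative of 2–4 independent determinations.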

[12] = Cytotoxicity against mouse NIH/3T3 cells at 5uM after 72 hrs by cyquant cells; type: cell-based; conditions: nih3t3, 72 h; method in brief: as §1
[13] = molecular target: Signal transducer and activator of transcription 3 (Mus musculus) (UniProt P42227); test: Inhibition of EGF-induced Stat3 phosphorylation in mouse NIH3T3 cells expressing human EGFR at 5 uM preincubated for 3 hrs followed by stimulation with 1 ug/ml EGF for 12 mins by immunoblot analysis; type: cell-based; method in brief: as §4
[14] = Cytotoxicity against mouse NIH/3T3 cells after 72 hrs by cyquant cells; type: cell-based; conditions: NIH3T3, 72 h; method in brief: as §1
[15] = molecular target: T1, Signal transducer and activator of transcription 3; test: Inhibition of Stat3 activity in human U251MG cells assessed as phosphorylated Stat3 level at 5 uM by immunoblot analysis; type: cell-based; conditions: U-251, TDE = time-dependent effect
[16] = system: SF-295; test: Antiproliferative activity against human SF295 cells at 5 uM for 72 hrs by cyquant assay; type: functional, cell-based
[17] = system: MDA-MB-231; test: Antiproliferative activity against human MDA-MB-231 cells at 5 uM for 72 hrs by cyquant assay; type: functional, cell-based
[18] = molecular target: RAC-alpha serine/threonine-protein kinase (Homo sapiens) (UniProt P31749); test: Modulation of Akt phosphorylation in human U251MG cells at 5 uM after 0.5 to 24 hrs by immunoblot analysis; type: cell-based; conditions: U-251; method in brief: as §2
RAC-alpha serine/threonine-protein kinase (Homo sapiens), sequence (P31749 whole entry): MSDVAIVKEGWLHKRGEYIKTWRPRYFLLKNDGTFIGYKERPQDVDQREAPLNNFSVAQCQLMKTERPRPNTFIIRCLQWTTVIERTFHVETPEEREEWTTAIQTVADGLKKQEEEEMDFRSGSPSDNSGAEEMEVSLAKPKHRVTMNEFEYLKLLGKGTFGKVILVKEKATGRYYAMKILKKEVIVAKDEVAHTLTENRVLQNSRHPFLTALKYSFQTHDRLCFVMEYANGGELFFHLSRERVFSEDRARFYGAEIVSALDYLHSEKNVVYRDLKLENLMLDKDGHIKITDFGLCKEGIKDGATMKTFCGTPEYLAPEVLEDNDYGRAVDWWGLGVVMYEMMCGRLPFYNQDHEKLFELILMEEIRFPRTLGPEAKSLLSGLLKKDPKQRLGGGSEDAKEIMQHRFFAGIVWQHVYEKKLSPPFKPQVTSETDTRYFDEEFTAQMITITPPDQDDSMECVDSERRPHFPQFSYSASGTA

[19] = molecular target: T2, Signal transducer and activator of transcription 1 (Mus musculus); test: Inhibition of Stat1 dimer DNA binding activity in EGF-stimulated mouse NIH3T3 nuclear extract expressing human EGFR at 5 uM preincubated for 30 mins followed by addition of radiolabeled probe hSIE for 30 mins by EMSA
[20] = molecular target: T1, Signal transducer and activator of transcription 3; test: Inhibition of orthovandate-induced Stat3 phosphorylation in human U251MG cells at 5 uM for 3 hrs by immunoblot analysis in presence of 10 to 300 uM orthovandate; type: cell-based; conditions: U-251
Method in brief: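 U251MG cells treated with 5 μM compound for 3 h without or with 10–300 μM Na3VO4. Whole-cell lysates of equal total protein immunoblotted for pStat3 and Stat3. Controls were 0.025% DMSO. Representative of 2–4 determinations.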

[21] = system: MDA-MB-231; test: Antiproliferative activity against human MDA-MB-231 cells for 72 hrs by cyquant assay; type: functional, cell-based; conditions: MDA-MB-231, 72 h; method in brief: as §1
[22] = molecular target: Signal transducer and activator of transcription 3 (Mus musculus) (UniProt P42227); test: Inhibition of Stat3 dimer DNA binding activity in EGF-stimulated mouse NIH3T3 nuclear extract expressing human EGFR assessed as residual activity at 5 uM preincubated for 30 mins followed by addition of radiolabeled probe hSIE for 30 mins by EMSA
[23] = system: U-251; test: Effect on PTP1B expression in human U251MG cells at 5 uM after 0.5 to 24 hrs by immunoblot analysis; type: functional, cell-based; method in brief: as §2
[24] = molecular target: Signal transducer and activator of transcription 1/ 3 (Mus musculus) (UniProt P42227+P42225); test: Inhibition of Stat1:Stat3 dimer DNA binding activity in EGF-stimulated mouse NIH3T3 nuclear extract expressing human EGFR assessed as residual activity at 5 uM preincubated for 30 mins followed by addition of radiolabeled probe hSIE for 30 mins by EMSA; type: cell-free
[25] = Antiproliferative activity against human U251MG cells for 72 hrs by cyquant assay; type: functional, cell-based; conditions: U-251, 72 h; method in brief: as §1
[26] = system: NIH3T3; test: Inhibition of Stat5 dimer DNA binding activity in EGF-stimulated mouse NIH3T3 nuclear extract expressing human EGFR at 5 uM preincubated for 30 mins followed by addition of radiolabeled probe MGFe for 30 mins by EMSA; type: cell-free

SMILES | inhibition [1] | inhibition [2] | Activity [7] [%] | inhibition [9] | Activity [12] | inhibition [16] | inhibition [17] | inhibition [19] | Activity [22] [%] | Activity [24] [%] | inhibition [26] | further results
CCC(C)C(=O)OCC1=C2/C(=C\[C@@]3(C)CC[C@](O)(O3)[C@H](C)C[C@@H]2O)OC1=O (stereo partly drawn) | Active | Active |  |  |  |  |  |  |  |  |  | 
C/C=C(/C)C(=O)O[C@H]1C[C@@H](C)[C@]2(O)CC[C@](C)(/C=C3/OC(=O)C(COC(C)=O)=C31)O2 | Active |  | 60 | Active | Toxic | Active | Active | inactive | 47 | 61 | inactive | IC50 [3]: 8.6 µM; Activity [4]: inactive; inhibition [5]: inactive; inhibition [6]: inactive; inhibition [8]: inactive; IC50 [10]: 10.4 µM; Activity [11]: inactive; inhibition [13]: Active; IC50 [14]: 11.8 µM; inhibition [15]: tde; Activity [18]: inactive; inhibition [20]: Active; IC50 [21]: 7.4 µM; Activity [23]: inactive; IC50 [25]: 3.3 µM
C/C=C(/C)C(=O)O[C@H]1C[C@@H](C)[C@]2(O)CC[C@](C)(/C=C3/OC(=O)C(CO)=C31)O2 | Active | Active | 61 | Active | Non-toxic | inactive | inactive | inactive | 63 | 71 | inactive | 
